Experimental data as given in ChEMBL document CHEMBL1137742, “Facile synthesis of bis(4,5-dihydro-1H-pyrazole-1-carboxamides) and their thio-analogues of potential PGE(2) inhibitory properties” (Eur J Med Chem, 2009).

Columns and labels:
Rattus norvegicus [1] = test: Antiinflammatory activity in Wister albino rat assessed as inhibition of carrageenan-induced paw edema volume at 50 mg/kg, ip administered 1 hr before carrageenan challenge measured after 4 hrs; type: functional; conditions: route intraperitoneal
Outline: (§1)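 Wistar albino rats of either sex (pregnant females excluded), 160–190 g, 6 per group. Dosed i.p. in DMSO 1 h before 0.1 ml of 1% carrageenan in saline was injected subcutaneously into the right hind paw; DMSO-only controls. Paw volume was read by plethysmometer at 4 h against the initial volume to give oedema volume and % inhibition of oedema.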

Rattus norvegicus [2] = test: Antiinflammatory activity in Wister albino rat assessed as inhibition of carrageenan-induced paw edema volume at 50 mg/kg, ip administered 1 hr before carrageenan challenge measured after 4 hrs relative to indomethacin; type: functional; design: scale not given: the % may be the effect or the level left; conditions: route intraperitoneal; outline: as §1
Rattus norvegicus [3] = test: Antiinflammatory activity in Wister albino rat assessed as inhibition of carrageenan-induced paw edema volume at 10 mg/kg, ip administered 1 hr before carrageenan challenge measured after 4 hrs; type: functional; conditions: route intraperitoneal; outline: as §1
Rattus norvegicus [4] = test: Antiinflammatory activity in Wister albino rat assessed as inhibition of carrageenan-induced paw edema volume at 20 mg/kg, ip administered 1 hr before carrageenan challenge measured after 4 hrs; type: functional; conditions: route intraperitoneal; outline: as §1
Rattus norvegicus [5] = test: Antiinflammatory activity in ip dosed Wister albino rat assessed as inhibition of carrageenan-induced paw edema volume administered 1 hr before carrageenan challenge measured after 4 hrs; type: functional; outline: as §1
Rattus norvegicus [6] = test: Gastrointestinal toxicity in fasted albino rat assessed ulcer index at 50 mg/kg, po administered for 3 days measured after 1 hr of last dose; type: organism-based; design: dose 50 mg/kg, route oral; conditions: in vivo
Outline: (§2)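 Albino rats of either sex (pregnant excluded), 130–150 g, 6 per group, fasted 18 h. Dosed orally for 3 consecutive days in saline with a few drops of Tween 80. Killed 1 h after the last dose; stomach opened along the greater curvature, rinsed, and mucosa examined at 10× for lesions. Ulcer index computed from % incidence/10, mean ulcer number and severity.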

Rattus norvegicus [7] = test: Antiinflammatory activity against carrageenan-induced inflammation in albino rat 6-day-old air pouch model assessed as inhibition of PGE2 level at 50 mg/kg, po administered prior to carrageenan challenge measured after 6 hrs; type: functional
Outline: (§3)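 Male albino rats, 200–250 g, 6 per group. Air pouch raised by subcutaneous dorsal air: 20 ml on day 1, 10 ml two days later, 10 ml on day 5. On day 6, oral dosing in saline with a few drops of Tween 80, then 2 ml of 1% carrageenan in saline into the pouch. Exudate was aspirated 6 h later under ether, frozen at −20 °C, and PGE2 measured by ELISA (pg/ml).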

Rattus norvegicus [8] = test: Gastrointestinal toxicity in fasted albino rat assessed ulcer index at 10 mg/kg, po administered for 3 days measured after 1 hr of last dose; type: organism-based; design: dose 10 mg/kg, route oral; conditions: in vivo; outline: as §2
Rattus norvegicus [9] = test: Antiinflammatory activity against carrageenan-induced inflammation in albino rat 6-day-old air pouch model assessed as inhibition of PGE2 level at 10 mg/kg, po administered prior to carrageenan challenge measured after 6 hrs; type: functional; outline: as §3

| SMILES | inhibition in vivo at 50 mg/kg (Rattus norvegicus [1]) | Activity (Rattus norvegicus [2]) | inhibition in vivo at 10 mg/kg (Rattus norvegicus [3]) | inhibition in vivo at 20 mg/kg (Rattus norvegicus [4]) | ED50 (Rattus norvegicus [5]) | UI (Rattus norvegicus [6]) | Activity (Rattus norvegicus [7]) | UI (Rattus norvegicus [8]) | Activity (Rattus norvegicus [9]) |
| --- | --- | --- | --- | --- | --- | --- | --- | --- | --- |
| NC(=O)N1N=C(c2ccc(F)cc2)CC1c1ccccc1OCCOc1ccccc1C1CC(c2ccc(F)cc2)=NN1C(N)=O (stereo not given) | 20.8% | 30.8% |  |  |  |  |  |  |  |
| NC(=O)N1N=C(c2ccccc2)CC1c1ccccc1OCCOc1ccccc1C1CC(c2ccccc2)=NN1C(N)=O (stereo not given) | 43.2% | 64% |  |  |  |  |  |  |  |
| NC(=S)N1N=C(c2ccccc2)CC1c1ccc(OCCOc2ccc(C3CC(c4ccccc4)=NN3C(N)=S)cc2)cc1 (stereo not given) | 83.5% | 123.7% | 74.4% | 79.5% | 23.1 mg/kg | 18.5 | 83.33 pg/mL |  |  |
| NC(=S)N1N=C(c2cccs2)CC1c1ccccc1OCCOc1ccccc1C1CC(c2cccs2)=NN1C(N)=S (stereo not given) | 67.5% | 100% | 59.7% | 61.6% | 28.8 mg/kg | 14.33 | 96.5 pg/mL |  |  |
| Cc1ccc(C2=NN(C(N)=S)C(c3ccc(OCCOc4ccc(C5CC(c6ccc(C)cc6)=NN5C(N)=S)cc4)cc3)C2)cc1 (stereo not given) | 34.7% | 51.4% |  |  |  |  |  |  |  |
| NC(=S)N1N=C(c2ccccc2)CC1c1ccccc1OCCOc1ccccc1C1CC(c2ccccc2)=NN1C(N)=S (stereo not given) | 24.5% | 36.3% |  |  |  |  |  |  |  |
| NC(=S)N1N=C(c2ccc(Cl)cc2)CC1c1ccccc1OCCOc1ccccc1C1CC(c2ccc(Cl)cc2)=NN1C(N)=S (stereo not given) | 55.2% | 81.8% | 50.3% | 53.7% | 34.6 mg/kg | 12.16 | 110.83 pg/mL |  |  |
| Cc1ccc(C2=NN(C(N)=O)C(c3ccccc3OCCOc3ccccc3C3CC(c4ccc(C)cc4)=NN3C(N)=O)C2)cc1 (stereo not given) | 22.7% | 33.6% |  |  |  |  |  |  |  |
| Cc1ccc(C2=NN(C(N)=S)C(c3ccccc3OCCOc3ccccc3C3CC(c4ccc(C)cc4)=NN3C(N)=S)C2)cc1 (stereo not given) | 36.8% | 54.5% |  |  |  |  |  |  |  |
| NC(=S)N1N=C(c2ccc(F)cc2)CC1c1ccccc1OCCOc1ccccc1C1CC(c2ccc(F)cc2)=NN1C(N)=S (stereo not given) | 48% | 71.1% | 40.9% | 43.2% | 40.8 mg/kg | 11.51 | 114.67 pg/mL |  |  |
| NC(=O)N1N=C(c2ccc(Cl)cc2)CC1c1ccccc1OCCOc1ccccc1C1CC(c2ccc(Cl)cc2)=NN1C(N)=O (stereo not given) | 45.3% | 67.1% |  |  |  |  |  |  |  |
| COc1ccc2c(c1)c(CC(=O)O)c(C)n2C(=O)c1ccc(Cl)cc1 [INDOMETHACIN] |  |  | 67.5% |  |  |  |  | 13.49 | 98.33 pg/mL |
